One series concerns HepG2. Kind of series: Growth inhibition of human HepG2 cells after 72 hrs by sulforhodamine B assay. The class given is functional, cell-based. The settings on record: HepG2, 72 h. (In general: Sulforhodamine B stains cellular protein and so reports cell mass.)
Series [1] is described as follows: Antioxidant activity assessed as galvinoxyl radical scavenging activity in ethyl acetate by UV-visible spectroscopy. The class given is functional. Put shortly:
(§1)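 The rate constant k (M−1 s−1) came from the slope of pseudo-first-order kobs against compound concentration. Some rates were instead taken from second-order kinetics at a 1/1 compound/GO• ratio. Values are mean±SD of three determinations.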

Series [2] is described as follows: Antioxidant activity assessed as galvinoxyl radical scavenging activity in methanol by UV-visible spectroscopy. The class given is functional. The essentials: as §1
Series [3] in a line: Antioxidant activity assessed as against AAPH-induced oxidative damage of pBR322 plasmid DNA assessed as single strand breakage at 10 uM by gel electrophoresis. The class given is functional. Put shortly: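 Supercoiled pBR322 plasmid DNA (100 ng) incubated with AAPH and/or test compound in PBS, pH 7.4, at 37 °C for 60 min. Strand breakage was assessed by agarose gel electrophoresis as conversion of the supercoiled form to open-circular (single-strand break) and linear (double-strand break) DNA.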

Series [4] is described as follows: Stability in PBS at pH 7.4 by UV-visible spectroscopy. The settings on record: buffer. The class given is physicochemical.
Series [5] is described as follows: Stability in PBS at pH 7.4 by UV-visible spectroscopy in presence of HSA. The class given is physicochemical. The settings on record: buffer.

Molecules are shown by their SMILES. Calls of active or inactive are those of the source. The rule behind the calls is not given here.

On to `COc1cc([C@@H]2c3cc4c(cc3[C@@H](O[C@@H]3O[C@@H]5CO[C@@H](C)O[C@H]5[C@H](O)[C@H]3O)[C@H]3COC(=O)[C@H]23)OCO4)cc(OC)c1O` [ETOPOSIDE], for which the IC50 (in general, the concentration at which inhibition is half-maximal) in the series on HepG2 came to 4.1 µM.

Take `Oc1ccc(/N=C/c2ccccc2)cc1` [4-(BENZYLIDENEAMINO)PHENOL]: the Activity in series [1] worked out at 31.9 M⁻¹ s⁻¹; in series [2] it was 120 M⁻¹ s⁻¹. Besides, in the series on HepG2, the IC50 amounted to 108 µM.

As for `Oc1ccccc1/C=N/c1ccccc1` [2-((PHENYLIMINO)METHYL)PHENOL], the values for the Activity in series [1] and in series [2] were 0.01 M⁻¹ s⁻¹ and 0.04 M⁻¹ s⁻¹, respectively. In the series on HepG2, this compound had an IC50 of more than 300 µM.

`COc1ccc(/N=C/c2ccc(O)cc2)cc1`: the figures for the Activity in series [1] and in series [2] were 1.1 M⁻¹ s⁻¹ and 2.48 M⁻¹ s⁻¹, respectively. Also, the IC50 with HepG2 is more than 300 µM.

For the compound `Oc1ccc(/N=C/c2ccc(O)c(O)c2)cc1`, the Activity in series [1] was 1080 M⁻¹ s⁻¹; in series [2] it was 14800 M⁻¹ s⁻¹. Moreover, it took 5.6 µM to reach half-maximal inhibition in the series with HepG2 (IC50). Further, the outcome in series [3] was Active. For the same compound, the Stability entry in series [4] was “Unstable”; in series [5] it was “Stable”.

Consider `Oc1ccc(/C=C/c2cc(O)cc(O)c2)cc1` [RESVERATROL], for which the Activity in series [1] was 13.4 M⁻¹ s⁻¹; in series [2], 42 M⁻¹ s⁻¹. Further, in the series with HepG2, the IC50 was found to be 79.6 µM. Besides, in series [3], the result was Active.

The record behind these values is ChEMBL document CHEMBL1156217, “Antioxidant and antiproliferative activities of hydroxyl-substituted Schiff bases” (Bioorg Med Chem Lett, 2010).
